Measured values published in ChEMBL document CHEMBL1152615, “Cytosporones, coumarins, and an alkaloid from the endophytic fungus Pestalotiopsis sp. isolated from the Chinese mangrove plant Rhizophoramucronata” (Bioorg Med Chem, 2009).
The source made the active and inactive calls.

How the values were obtained:
Type in all cases: functional, cell-based
[1] = tested on: L5178Y; assay: Cytotoxicity against mouse L5178Y cells
Method in brief: (§1)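 MTT assay. Cells kept in RPMI-1640 with Na-carbonate (pH 7.2) plus 10% FCS, at 37 °C under humidified 5% CO2/95% air. Seeded at 1500 cells/mL and exposed for 72 h to compounds in DMSO at several concentrations, with an initial test concentration of 10 µg/mL. MTT added for 3 h, then DMSO for 1 h to lyse cells; absorbance read at 595 nm. Negative control was medium with 0.1% EGMME/DMSO.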

[2] = tested on: HeLa; assay: Cytotoxicity against human HeLa cells; method in brief: as §1
[3] = tested on: PC-12; assay: Cytotoxicity against rat PC12 cells; method in brief: as §1

Measured: Activity

COc1cc(OC)c2oc(=O)c(CO)cc2c1
inactive: all assays above

COc1cc(OC)c2oc(=O)c(CC(O)CO)cc2c1 (centres undefined)
inactive: all assays above

COC(=O)Cc1cc(O)cc(O)c1C(=O)CCCCCC(C)O (centres undefined)
inactive: all assays above

COc1cc(OC)c2oc(=O)c(C(O)C(C)O)cc2c1 (centres undefined)
inactive: all assays above

CC(=O)OC(C)CCCCCC1OC(=O)Cc2cc(O)cc(O)c21 (centres undefined)
inactive: all assays above

CCCCCCCC(=O)c1c(O)cc(O)cc1CC(=O)OC
inactive: all assays above

COc1cc(OC)c2oc(=O)c(CC(C)O)cc2c1 (centres undefined)
inactive: all assays above

CCCCCCCC1OC(=O)Cc2cc(O)cc(O)c21 (centres undefined)
inactive: all assays above

CC(O)CCCCCC1OC(=O)Cc2cc(O)cc(O)c21 (centres undefined)
inactive: all assays above

COc1cc(O)c2oc(=O)c(CC(O)CO)cc2c1 (centres undefined)
inactive: all assays above

CCOC(=O)Cc1cc(O)cc(O)c1C(=O)CCCCCC(C)O (centres undefined)
inactive: all assays above

CC(=O)OCCCCCCCC1OC(=O)Cc2cc(O)cc(O)c21 (centres undefined)
inactive: all assays above

COc1cc(O)cc2cc(CO)c(=O)oc12
inactive: all assays above
